From ChEMBL document CHEMBL4732102, “Sustainable, three-component, one-pot procedure to obtain active anti-flavivirus agents” (Eur J Med Chem, 2021) come the findings set out here.

Calls of active or inactive are those of the source. The calls are words filed in the database; no cut-off is given here.

In one data set the test system is dengue virus type 2. Nature of the data set: Inhibition of Dengue virus 2 full length NS5 RNA-dependent RNA polymerase assessed as reduction in de novo initiation activity at 30 uM incubated for 1 hr relative to control.
Conditions: not given
The essentials: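 De novo initiation assay: 100 nM full-length DENV-2 NS5 with 100 nM in vitro transcribed DENV-2 5'UTR-3'UTR RNA, 20 µM each of ATP, GTP and UTP, and 5 µM Atto-CTP. Buffer Tris-HCl pH 7.5 with KCl, 1 mM MgCl2, 0.3 mM MnCl2, Triton X-100 and 10 µM cysteine. Compound at 30 µM; 1 h at 37 °C. Read-out by alkaline phosphatase-released AttoPhos fluorescence (422/566 nm).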
What is called inhibition is the change of the read-out against control, counted positive when it falls. With `O=C(NCC1(C(=O)O)CC1)c1cc(-c2ccccc2)c(=O)n2c1sc1ccc(OC3CCCCC3)cc12`, the inhibition came out at 68.1%.

For the compound `C[C@H](CO)NC(=O)c1cc(-c2ccccc2)c(=O)n2c1sc1ccc(OC3CCCCC3)cc12`, the inhibition result was “inactive”.

On to `NC(=O)CCNC(=O)c1cc(-c2ccccc2)c(=O)n2c1sc1ccc(OC3CCCCC3)cc12`, for which the inhibition result was “inactive”.

On to `CC(C)(CC(=O)O)NC(=O)c1cc(-c2ccccc2)c(=O)n2c1sc1ccc(OC3CCCCC3)cc12`, for which the inhibition is 81.5%.

With `C[C@@H](CO)NC(=O)c1cc(-c2ccccc2)c(=O)n2c1sc1ccc(OC3CCCCC3)cc12`, the inhibition result was “inactive”.

As to `O=C(c1cc(-c2ccccc2)c(=O)n2c1sc1ccc(OC3CCCCC3)cc12)N1CCCC(O)C1` (racemic), the inhibition result was “inactive”.

A further data set concerns dengue virus type 2. Kind of data set: Inhibition of Dengue virus 2 full length NS5 RNA-dependent RNA polymerase assessed as reduction in elongation activity at 30 uM incubated for 1 hr relative to control.
Conditions: not given
The essentials:
(§1)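 Elongation (primer-dependent) assay: 100 nM full-length DENV-2 NS5, 100 nM U30-3'UTR template and 3 µM Atto-ATP in 50 mM Tris-HCl pH 7.5, 10 mM KCl, 0.5 mM MnCl2, Triton and 10 µM cysteine. Run 1 h at 37 °C; stopped with alkaline phosphatase and AttoPhos fluorescence read at 422/566 nm. Single point at 30 µM; IC50 is average ± SE of one experiment in duplicate.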
For `O=C(NCC1(C(=O)O)CC1)c1cc(-c2ccccc2)c(=O)n2c1sc1ccc(OC3CCCCC3)cc12`, the inhibition amounted to 96.7%.

As for `C[C@H](CO)NC(=O)c1cc(-c2ccccc2)c(=O)n2c1sc1ccc(OC3CCCCC3)cc12`, the inhibition was 42.7%.

Regarding `NC(=O)CCNC(=O)c1cc(-c2ccccc2)c(=O)n2c1sc1ccc(OC3CCCCC3)cc12`, the inhibition came out at 37.2%.

With `CC(C)(CC(=O)O)NC(=O)c1cc(-c2ccccc2)c(=O)n2c1sc1ccc(OC3CCCCC3)cc12`, the inhibition was 95.9%.

Take `C[C@@H](CO)NC(=O)c1cc(-c2ccccc2)c(=O)n2c1sc1ccc(OC3CCCCC3)cc12`: the inhibition came out at 42.5%.

`O=C(c1cc(-c2ccccc2)c(=O)n2c1sc1ccc(OC3CCCCC3)cc12)N1CCCC(O)C1` (racemic): the inhibition amounted to 36.9%.

Test system in a further data set: not listed separately
Nature of the data set: Inhibition of Dengue virus 2 full length NS5 RNA-dependent RNA polymerase assessed as reduction in elongation activity incubated for 1 hr. Further details: species or system dengue virus type 2.
Conditions: not given
The essentials:
as §1
By IC50 is commonly meant the concentration that gives 50% inhibition. Take `C[C@H](CO)NC(=O)c1cc(-c2ccccc2)c(=O)n2c1sc1ccc(OC3CCCCC3)cc12`: the IC50 result is reported as “Not Active”.

Regarding `NC(=O)CCNC(=O)c1cc(-c2ccccc2)c(=O)n2c1sc1ccc(OC3CCCCC3)cc12`, the half-inhibitory concentration (IC50) entry is given as “Not Active”.

On to `C[C@@H](CO)NC(=O)c1cc(-c2ccccc2)c(=O)n2c1sc1ccc(OC3CCCCC3)cc12`, for which the IC50 result was “Not Active”.

For the compound `O=C(c1cc(-c2ccccc2)c(=O)n2c1sc1ccc(OC3CCCCC3)cc12)N1CCCC(O)C1` (racemic), the concentration for half-maximal inhibition (IC50) result was “Not Active”.

Staying with this data set, now noted: read-out: IC50.
On to `O=C(NCC1(C(=O)O)CC1)c1cc(-c2ccccc2)c(=O)n2c1sc1ccc(OC3CCCCC3)cc12`, for which the IC50 came out at 17.8 µM.

For `CC(C)(CC(=O)O)NC(=O)c1cc(-c2ccccc2)c(=O)n2c1sc1ccc(OC3CCCCC3)cc12`, the half-maximal inhibitory concentration (IC50) was 23.2 µM.

Test system in a further data set: not listed separately
Kind of data set: Cytotoxicity against human Huh-7 cells assessed as reduction in cell viability incubated for 48 hrs by celltiter glo luminescent assay. The format is cell-based. To be noted: Huh-7 cells. Summed up: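 Huh-7 cells (2 × 10^4 seeded, DMEM with 10% FBS) exposed to compound for 48 h at 37 °C. Viability read by CellTiter-Glo luminescence as percent of untreated control. CC50 derived from the viability curve.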
(In general: ATP-based viability assays read luminescence as a measure of living cells.)
Usually CC50 stands for the concentration at which the toxic effect on the cells reaches its halfway point. Regarding `O=C(NCC1(C(=O)O)CC1)c1cc(-c2ccccc2)c(=O)n2c1sc1ccc(OC3CCCCC3)cc12`, the CC50 at 48 h came to 100 µM.

For `C[C@H](CO)NC(=O)c1cc(-c2ccccc2)c(=O)n2c1sc1ccc(OC3CCCCC3)cc12`, the CC50 at 48 h is 17.9 µM.

With `NC(=O)CCNC(=O)c1cc(-c2ccccc2)c(=O)n2c1sc1ccc(OC3CCCCC3)cc12`, the half-maximal cytotoxic concentration (CC50) at 48 h amounted to 52.3 µM.

Consider `CC(C)(CC(=O)O)NC(=O)c1cc(-c2ccccc2)c(=O)n2c1sc1ccc(OC3CCCCC3)cc12`, for which the cytotoxic concentration (CC50) at 48 h came to 100 µM.

As for `C[C@@H](CO)NC(=O)c1cc(-c2ccccc2)c(=O)n2c1sc1ccc(OC3CCCCC3)cc12`, the CC50 at 48 h is 21.7 µM.

For `O=C(c1cc(-c2ccccc2)c(=O)n2c1sc1ccc(OC3CCCCC3)cc12)N1CCCC(O)C1` (racemic), the CC50 at 48 h was 22.2 µM.

In a further data set the test system is dengue virus type 2. Nature of the data set: Antiviral activity against dengue virus 2 EDEN 3295 infected in human Huh-7 cells assessed as reduction in virus replication incubated for 48 hrs by plaque reduction assay. The format is functional, organism-based. To be noted: EDEN 3295, Huh-7, 48 h. Summed up: (§2)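 Huh-7 cells (1 × 10^5 seeded) infected 1 h at 37 °C with ZIKV H/PF/2013 at MOI 0.5 or DENV-2 EDEN3295 at MOI 0.3. Dose–response treatment from 0.01 to 100 µM followed, 24 h for ZIKV and 48 h for DENV-2. Supernatant titre measured by BHK-21 plaque assay. EC50 taken from a sigmoidal fit of titre versus concentration; average ± SE of one experiment in duplicate.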
One may read the EC50 as the concentration giving half of the maximal effect. With `O=C(NCC1(C(=O)O)CC1)c1cc(-c2ccccc2)c(=O)n2c1sc1ccc(OC3CCCCC3)cc12`, the EC50 turned out to be 7.5 µM.

As to `C[C@H](CO)NC(=O)c1cc(-c2ccccc2)c(=O)n2c1sc1ccc(OC3CCCCC3)cc12`, the concentration giving a half-maximal response (EC50) was 5.8 µM.

With `NC(=O)CCNC(=O)c1cc(-c2ccccc2)c(=O)n2c1sc1ccc(OC3CCCCC3)cc12`, the 50% effective concentration (EC50) was found to be 0.9 µM.

As for `CC(C)(CC(=O)O)NC(=O)c1cc(-c2ccccc2)c(=O)n2c1sc1ccc(OC3CCCCC3)cc12`, the EC50 worked out at 3.1 µM.

On to `C[C@@H](CO)NC(=O)c1cc(-c2ccccc2)c(=O)n2c1sc1ccc(OC3CCCCC3)cc12`, for which the EC50 came out at 1.1 µM.

Regarding `O=C(c1cc(-c2ccccc2)c(=O)n2c1sc1ccc(OC3CCCCC3)cc12)N1CCCC(O)C1` (racemic), the EC50 amounted to 1.3 µM.

The subject of a further data set is Zika virus. Kind of data set: Antiviral activity against Zika virus H/PF/2013 infected in human Huh-7 cells assessed as reduction in virus replication incubated for 24 hrs by plaque reduction assay. It is filed as functional, organism-based. To be noted: H/PF/2013, Huh-7, 24 h. Summed up:
as §2
For `C[C@H](CO)NC(=O)c1cc(-c2ccccc2)c(=O)n2c1sc1ccc(OC3CCCCC3)cc12`, the half-maximal effective concentration (EC50) amounted to 7.3 µM.

Regarding `NC(=O)CCNC(=O)c1cc(-c2ccccc2)c(=O)n2c1sc1ccc(OC3CCCCC3)cc12`, the EC50 is 7.3 µM.

As to `C[C@@H](CO)NC(=O)c1cc(-c2ccccc2)c(=O)n2c1sc1ccc(OC3CCCCC3)cc12`, the EC50 was determined as 8.1 µM.

Consider `O=C(c1cc(-c2ccccc2)c(=O)n2c1sc1ccc(OC3CCCCC3)cc12)N1CCCC(O)C1` (racemic), for which the EC50 was determined as 11.1 µM.

Another data set concerns Zika virus. Kind of data set: Antiviral activity against Zika virus H/PF/2013 infected in human Huh-7 cells assessed as reduction in virus replication at 10 uM incubated for 24 hrs by plaque reduction assay relative to control. Further details: scale not given: the % may be the effect or the level left. It is filed as functional.
Conditions: not given
The essentials:
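Huh-7 cells (1 × 10^5 seeded) infected 1 h at 37 °C with DENV-2 EDEN3295 (MOI 0.3) or ZIKV H/PF/2013 (MOI 0.5). Infected cells then treated at a single 10 µM concentration, 24 h for ZIKV and 48 h for DENV-2. Clarified supernatant titred by BHK-21 plaque assay. Viral titre reduction expressed as percent inhibition.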
(In general: Plaques are areas of infected cells; plaque reduction assays count them against a control.)
For the compound `O=C(NCC1(C(=O)O)CC1)c1cc(-c2ccccc2)c(=O)n2c1sc1ccc(OC3CCCCC3)cc12`, the Activity worked out at 15.8%.

`CC(C)(CC(=O)O)NC(=O)c1cc(-c2ccccc2)c(=O)n2c1sc1ccc(OC3CCCCC3)cc12`: the Activity is recorded as 10.6%.

Test system in another data set: not listed separately
Kind of data set: Selectivity index, ratio of CC50 for human Huh-7 cells to EC50 for dengue virus 2 EDEN 3295 infected in human Huh-7 cells. The format is toxicity, cell-based. The following applies: read-out: Ratio CC50/EC50.
In the case of `O=C(NCC1(C(=O)O)CC1)c1cc(-c2ccccc2)c(=O)n2c1sc1ccc(OC3CCCCC3)cc12`, the selectivity ratio amounted to 13.3.

As to `C[C@H](CO)NC(=O)c1cc(-c2ccccc2)c(=O)n2c1sc1ccc(OC3CCCCC3)cc12`, the selectivity ratio was 3.

Turning to `NC(=O)CCNC(=O)c1cc(-c2ccccc2)c(=O)n2c1sc1ccc(OC3CCCCC3)cc12`, the selectivity ratio was 58.

As for `CC(C)(CC(=O)O)NC(=O)c1cc(-c2ccccc2)c(=O)n2c1sc1ccc(OC3CCCCC3)cc12`, the selectivity ratio is 32.

As for `C[C@@H](CO)NC(=O)c1cc(-c2ccccc2)c(=O)n2c1sc1ccc(OC3CCCCC3)cc12`, the selectivity ratio was 20.

As for `O=C(c1cc(-c2ccccc2)c(=O)n2c1sc1ccc(OC3CCCCC3)cc12)N1CCCC(O)C1` (racemic), the selectivity ratio amounted to 17.

Test system in the next data set: not listed separately
Nature of the data set: Selectivity index, ratio of CC50 for human Huh-7 cells to EC50 for Zika virus H/PF/2013 infected in human Huh-7 cells. It is filed as toxicity, cell-based. To be noted: read-out: Ratio CC50/EC50.
As for `C[C@H](CO)NC(=O)c1cc(-c2ccccc2)c(=O)n2c1sc1ccc(OC3CCCCC3)cc12`, the selectivity ratio was determined as 2.4.

On to `NC(=O)CCNC(=O)c1cc(-c2ccccc2)c(=O)n2c1sc1ccc(OC3CCCCC3)cc12`, for which the selectivity ratio amounted to 7.1.

As to `C[C@@H](CO)NC(=O)c1cc(-c2ccccc2)c(=O)n2c1sc1ccc(OC3CCCCC3)cc12`, the selectivity ratio stood at 2.6.

As for `O=C(c1cc(-c2ccccc2)c(=O)n2c1sc1ccc(OC3CCCCC3)cc12)N1CCCC(O)C1` (racemic), the selectivity ratio amounted to 2.
